The record followed here is ChEMBL document CHEMBL1821560, “Inhibitors of androgen receptor activation function-2 (AF2) site identified through virtual screening” (J Med Chem, 2011).

Activity calls are given as the source filed them. No cut-off for these calls is given here.

The target in assay [1] is T1, Androgen receptor (Rattus norvegicus) (UniProt P15207).
T1 sequence (whole entry): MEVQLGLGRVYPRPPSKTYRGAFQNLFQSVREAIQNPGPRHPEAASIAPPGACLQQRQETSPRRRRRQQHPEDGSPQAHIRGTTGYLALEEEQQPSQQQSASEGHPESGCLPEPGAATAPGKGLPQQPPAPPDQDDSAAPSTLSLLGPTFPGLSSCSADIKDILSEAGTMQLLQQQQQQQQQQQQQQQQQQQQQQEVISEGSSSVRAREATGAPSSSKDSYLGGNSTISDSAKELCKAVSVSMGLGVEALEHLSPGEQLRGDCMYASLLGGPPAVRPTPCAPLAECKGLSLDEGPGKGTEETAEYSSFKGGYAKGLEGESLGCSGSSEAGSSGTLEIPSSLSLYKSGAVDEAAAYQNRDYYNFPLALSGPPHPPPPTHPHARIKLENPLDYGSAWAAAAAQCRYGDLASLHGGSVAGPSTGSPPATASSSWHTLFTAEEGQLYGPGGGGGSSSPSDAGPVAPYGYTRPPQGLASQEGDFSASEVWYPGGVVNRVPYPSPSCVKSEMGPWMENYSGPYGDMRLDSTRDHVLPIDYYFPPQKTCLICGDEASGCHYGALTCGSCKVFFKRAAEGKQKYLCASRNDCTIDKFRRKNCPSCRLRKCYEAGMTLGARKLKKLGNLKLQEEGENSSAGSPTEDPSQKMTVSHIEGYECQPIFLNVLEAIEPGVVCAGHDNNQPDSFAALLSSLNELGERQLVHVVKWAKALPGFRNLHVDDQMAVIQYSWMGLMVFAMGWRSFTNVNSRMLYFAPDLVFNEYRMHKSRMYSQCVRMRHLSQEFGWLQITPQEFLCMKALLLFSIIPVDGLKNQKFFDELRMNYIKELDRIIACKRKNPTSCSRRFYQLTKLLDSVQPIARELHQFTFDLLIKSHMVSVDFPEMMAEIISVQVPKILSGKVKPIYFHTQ
The assay can be described thus: Displacement of androgen from His-GST tagged rat AR hormone binding site at 10 uM assessed as decrease in fluorescence polarization. Summed up: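 Hormone-site competition run with Polar Screen Androgen Receptor Competitor Green kit per manufacturer's protocol; compounds tested at 10 μM.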
Background: In fluorescence polarisation assays a small probe gives low polarisation when free and higher when bound to something large.

The target of assay [2] is T2, Androgen receptor (Homo sapiens, UniProt P10275).
T2 sequence (P10275 whole entry): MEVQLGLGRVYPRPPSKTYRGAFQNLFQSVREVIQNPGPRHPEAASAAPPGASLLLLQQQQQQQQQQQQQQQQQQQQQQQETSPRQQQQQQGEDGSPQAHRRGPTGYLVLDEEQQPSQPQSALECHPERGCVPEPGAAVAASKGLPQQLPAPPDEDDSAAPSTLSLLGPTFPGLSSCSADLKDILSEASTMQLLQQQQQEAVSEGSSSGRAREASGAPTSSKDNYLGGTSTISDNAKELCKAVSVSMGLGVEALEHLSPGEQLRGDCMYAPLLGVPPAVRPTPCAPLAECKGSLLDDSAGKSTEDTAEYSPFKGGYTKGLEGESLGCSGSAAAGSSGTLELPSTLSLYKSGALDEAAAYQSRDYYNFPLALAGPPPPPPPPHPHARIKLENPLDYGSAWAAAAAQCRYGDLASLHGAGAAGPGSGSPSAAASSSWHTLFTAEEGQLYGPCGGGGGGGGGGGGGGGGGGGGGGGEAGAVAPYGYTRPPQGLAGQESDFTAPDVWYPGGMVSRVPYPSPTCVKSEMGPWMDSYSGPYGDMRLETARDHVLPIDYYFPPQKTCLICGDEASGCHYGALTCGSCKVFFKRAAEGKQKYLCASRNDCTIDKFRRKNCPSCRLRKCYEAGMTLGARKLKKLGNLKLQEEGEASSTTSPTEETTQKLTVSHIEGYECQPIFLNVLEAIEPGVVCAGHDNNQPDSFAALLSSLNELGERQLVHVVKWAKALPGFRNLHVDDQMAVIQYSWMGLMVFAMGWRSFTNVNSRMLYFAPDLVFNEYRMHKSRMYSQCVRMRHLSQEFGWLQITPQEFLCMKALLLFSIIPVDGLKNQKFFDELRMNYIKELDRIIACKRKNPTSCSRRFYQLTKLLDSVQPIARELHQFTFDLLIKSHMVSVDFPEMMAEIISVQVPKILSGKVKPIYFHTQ
The assay can be described thus: (§1) Displacement of SRC2-3 peptide from human AR ligand binding site expressed in Escherichia coli BL21 by AF2 FP assay. Summed up:
(§2)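 Purified AR LBD (2 μM) with FITC-SRC2-3 peptide (5 nM), compound 0–200 μM, in 25 mM HEPES pH 7.5, 50 mM NaCl, 0.01% NP-40, 2 μM DHT; 2 h incubation, FP read at ex 485/em 530 nm. Triplicate, means ± SD; IC50 by nonlinear four-parameter fit, Ki via Kenakin equation.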

Assay [3] concerns the target T2, Androgen receptor. The assay can be described thus: (§3) Inhibition of human AR AF2 site expressed in human LNCap cells coexpressing eGFP -ARR2PB assessed as inhibition of transcriptional activity. The format is cell-based. The method, boiled down: (§4)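 LNCaP cells stably carrying eGFP under androgen-responsive ARR2PB promoter, kept 5 days in phenol-red-free RPMI 1640 with 5% CSS, then plated at 35 000 cells/well with 0.1 nM R1881 plus compound 0–100 μM; after 3 days eGFP fluorescence read (ex 485, em 535 nm).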

For a further assay, the system named is LNCaP. Put plainly: Cytotoxicity against human LNCAP cells at 50 uM assessed as cell viability after 72 hrs by MTS assay. The format is functional. Summed up:
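LN-ARR2PBeGFP LNCaP cells exposed to compound for 72 h, then MTS reagent added and incubated 2 h at 37 °C in 5% CO2; absorbance read-out of proliferation/viability.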
(In general: Tetrazolium assays rely on reduction of a dye to a coloured formazan, in cell work by metabolically active cells.)

Assay [4] addresses T3, Androgen receptor (Homo sapiens) (UniProt P10275).
T3 sequence (whole entry): T2 sequence (P10275 whole entry)
Described as §1. The method, boiled down:
as §2

Assay [5] concerns the target T3, Androgen receptor (Homo sapiens). The assay is described as §3. The format is cell-based. The method, boiled down: as §4

Regarding `Oc1ccc(C2Nc3cccc4cccc(c34)N2)cc1`, the inhibition result in assay [1] is “inactive”. Besides, the IC50 (in general, the concentration needed to halve the response being measured) at Androgen receptor [2] was 30.7 µM; on Androgen receptor [3], 5.9 µM. Further, the viability – broadly, a read-out of living cells in per cent, often relative to untreated cells – at 50 µM with LNCaP amounted to 106%.

As for `CCOc1cc(C2Nc3cccc4cccc(c34)N2)ccc1O`, the inhibition entry in assay [1] was “inactive”. The IC50 at Androgen receptor [2] worked out at 31.5 µM; on Androgen receptor [3], 11.1 µM. The viability at 50 µM with LNCaP is 122%.

`COc1ccc(C2Nc3cccc4cccc(c34)N2)cc1O`: in assay [1], the inhibition entry was “inactive”. The IC50 on Androgen receptor [2] came to 8.2 µM; at Androgen receptor [3], 34.4 µM. Moreover, the inhibition entry in assay [4] and in assay [5] was “Dose-dependent effect” each time. For the same compound, the viability at 50 µM in the assay with LNCaP was determined as 145%.

Regarding `CC1=NN(c2ccccc2)C(=O)/C1=N\Nc1ccc(C(=O)O)c(O)c1`, in assay [1], the inhibition entry is “inactive”. In addition, the results for the IC50 on Androgen receptor [2] and at Androgen receptor [3] were 26 µM and 33.4 µM, respectively. Further, the inhibition entry in assay [4] and in assay [5] was “Dose-dependent effect” throughout. The viability at 50 µM in the assay with LNCaP amounted to 50.9%.

With `Oc1ccc(C2Nc3cccc4cccc(c34)N2)cc1O`, the inhibition entry in assay [1] is “inactive”. Besides, the values for the IC50 at Androgen receptor [2] and at Androgen receptor [3] were 30.6 µM and 18.6 µM, respectively. Further, the inhibition entry in assay [4] and in assay [5] was “Dose-dependent effect” in each case. In the assay with LNCaP, the viability at 50 µM was 121%.

As to `COc1cc(C2Nc3cccc4cccc(c34)N2)ccc1O`, in assay [1], the inhibition result is “inactive”. Also, the values for the half-inhibitory concentration (IC50) on Androgen receptor [2] and at Androgen receptor [3] were 32.9 µM and 4.6 µM, respectively. In the assay with LNCaP, the viability at 50 µM worked out at 129%.
